From ChEMBL document CHEMBL3632567, “Selective Allosteric Antagonists for the G Protein-Coupled Receptor GPRC6A Based on the 2-Phenylindole Privileged Structure Scaffold” (J Med Chem, 2015) come the findings set out here.

Test [1] concerns the target T1, 5-hydroxytryptamine receptor 2C (Homo sapiens, UniProt P28335).
T1 sequence (P28335 whole entry): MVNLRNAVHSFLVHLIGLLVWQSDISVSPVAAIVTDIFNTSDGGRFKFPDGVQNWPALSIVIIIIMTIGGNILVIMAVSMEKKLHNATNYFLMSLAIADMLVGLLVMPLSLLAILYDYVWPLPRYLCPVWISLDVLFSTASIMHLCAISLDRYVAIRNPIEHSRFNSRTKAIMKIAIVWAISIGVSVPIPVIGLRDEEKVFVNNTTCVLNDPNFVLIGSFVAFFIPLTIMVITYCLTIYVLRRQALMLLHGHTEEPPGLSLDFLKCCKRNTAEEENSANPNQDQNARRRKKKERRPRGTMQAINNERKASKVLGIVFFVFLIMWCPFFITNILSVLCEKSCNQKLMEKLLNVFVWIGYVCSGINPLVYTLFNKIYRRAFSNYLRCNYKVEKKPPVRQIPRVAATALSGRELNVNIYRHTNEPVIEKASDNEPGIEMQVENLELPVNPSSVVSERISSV
In words: Antagonist activity at human 5HT2C receptor expressed in HEK293 cells assessed as inhibition of serotonin-induced inositol monophosphate accumulation after 1 hr by FRET assay. In kind it is functional, cell-based. Summed up:
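HEK-293T cells transiently transfected with human 5-HT2C (0.25 µg DNA/well), seeded 12,500/well 48 h before assay. After two HBSS/HEPES/BSA pH 7.4 washes, compounds in 2% DMSO final with 1 µM serotonin in Ligand Buffer (1 mM CaCl2, 1 mM MgCl2, LiCl, pH 7.4) applied 1 h at 37 °C. Lysate IP1 measured by HTRF (665/615 nm ratio vs standard); pIC50 by nonlinear regression, triplicate, ≥3 experiments.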

For test [2], the target named is Metabotropic glutamate receptor 5 (Rattus norvegicus, UniProt P31424). The test is described as follows: Antagonist activity at rat mGluR5 expressed in CHO cells assessed as inhibition of L-glutamate-induced inositol monophosphate accumulation after 1 hr by FRET assay. In kind it is functional, cell-based. Summed up: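 CHO cells stably expressing rat mGluR5, kept in DMEM with 10% dialyzed FBS and 1% L-proline, 37 °C, 5% CO2. After two washes in HBSS/HEPES/BSA pH 7.4, cells were stimulated 1 h at 37 °C with 100 µM L-glutamate and compounds (2% DMSO final) in LiCl Ligand Buffer. IP1 accumulation by HTRF; triplicate curves, ≥3 experiments.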

For test [3], the target named is T2, G-protein coupled receptor family C group 6 member A (Mus musculus, UniProt Q8K4Z6).
T2 sequence (Q8K4Z6 whole entry): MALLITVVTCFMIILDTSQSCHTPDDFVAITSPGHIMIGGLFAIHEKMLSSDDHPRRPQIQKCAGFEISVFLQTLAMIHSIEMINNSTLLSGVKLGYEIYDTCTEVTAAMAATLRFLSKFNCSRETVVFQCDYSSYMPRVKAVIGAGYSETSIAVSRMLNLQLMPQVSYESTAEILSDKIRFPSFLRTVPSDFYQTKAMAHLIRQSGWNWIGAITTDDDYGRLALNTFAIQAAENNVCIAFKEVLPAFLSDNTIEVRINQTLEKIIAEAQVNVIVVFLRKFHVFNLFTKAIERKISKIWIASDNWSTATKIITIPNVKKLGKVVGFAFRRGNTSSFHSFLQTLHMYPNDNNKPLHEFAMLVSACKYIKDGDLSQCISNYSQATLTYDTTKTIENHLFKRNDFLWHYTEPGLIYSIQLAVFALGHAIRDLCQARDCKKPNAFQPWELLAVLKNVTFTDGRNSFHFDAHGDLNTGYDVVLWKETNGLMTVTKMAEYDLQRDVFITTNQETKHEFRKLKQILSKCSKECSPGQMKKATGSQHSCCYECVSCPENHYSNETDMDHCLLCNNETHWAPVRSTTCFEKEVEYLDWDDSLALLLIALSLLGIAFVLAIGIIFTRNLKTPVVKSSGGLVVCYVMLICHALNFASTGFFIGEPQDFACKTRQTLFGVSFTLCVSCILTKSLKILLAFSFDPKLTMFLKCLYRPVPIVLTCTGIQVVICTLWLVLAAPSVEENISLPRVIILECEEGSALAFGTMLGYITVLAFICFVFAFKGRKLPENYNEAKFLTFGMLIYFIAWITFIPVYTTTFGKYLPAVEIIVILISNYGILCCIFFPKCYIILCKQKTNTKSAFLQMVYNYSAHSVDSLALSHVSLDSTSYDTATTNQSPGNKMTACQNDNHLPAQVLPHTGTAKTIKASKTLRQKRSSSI
In words: Antagonist activity at mouse GPRC6A receptor expressed in HEK293 cells assessed as inhibition of L-ornithine-induced inositol monophosphate accumulation after 1 hr by FRET assay. Format: functional, cell-based. Summed up:
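HEK-293T cells transiently co-transfected (Lipofectamine 2000, 48 h before assay) with mouse GPRC6A and Gq(G66D), 1:1, 12,500 cells/well on poly-D-lysine. Cells washed twice in HBSS/HEPES/BSA pH 7.4, then 1 h at 37 °C with compounds (up to 400 µM, 2% DMSO final) plus 500 µM L-ornithine in LiCl Ligand Buffer. IP1 read by HTRF; curves triplicate, ≥3 experiments; relative potency = IC50(reference)/IC50 × 100.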

For test [4], the target named is Muscarinic acetylcholine receptor M3 (Homo sapiens, UniProt P20309). The test is described as follows: Antagonist activity at human muscarinic M3 receptor expressed in HEK293 cells assessed as inhibition of carbachol-induced inositol monophosphate accumulation after 1 hr by FRET assay. In kind it is functional, cell-based. Summed up: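 HEK-293T cells transfected with empty pCIneo to use their native human M3 receptors, 12,500/well, assayed 48 h later. After two HBSS/HEPES/BSA pH 7.4 washes, cells were stimulated 1 h at 37 °C with 1 mM carbachol plus compounds (2% DMSO final) in LiCl-containing Ligand Buffer. IP1 quantified by HTRF against standard; triplicate curves, at least three experiments.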

In test [5] the target is T3, Extracellular calcium-sensing receptor (Rattus norvegicus, UniProt P48442).
T3 sequence (P48442 whole entry): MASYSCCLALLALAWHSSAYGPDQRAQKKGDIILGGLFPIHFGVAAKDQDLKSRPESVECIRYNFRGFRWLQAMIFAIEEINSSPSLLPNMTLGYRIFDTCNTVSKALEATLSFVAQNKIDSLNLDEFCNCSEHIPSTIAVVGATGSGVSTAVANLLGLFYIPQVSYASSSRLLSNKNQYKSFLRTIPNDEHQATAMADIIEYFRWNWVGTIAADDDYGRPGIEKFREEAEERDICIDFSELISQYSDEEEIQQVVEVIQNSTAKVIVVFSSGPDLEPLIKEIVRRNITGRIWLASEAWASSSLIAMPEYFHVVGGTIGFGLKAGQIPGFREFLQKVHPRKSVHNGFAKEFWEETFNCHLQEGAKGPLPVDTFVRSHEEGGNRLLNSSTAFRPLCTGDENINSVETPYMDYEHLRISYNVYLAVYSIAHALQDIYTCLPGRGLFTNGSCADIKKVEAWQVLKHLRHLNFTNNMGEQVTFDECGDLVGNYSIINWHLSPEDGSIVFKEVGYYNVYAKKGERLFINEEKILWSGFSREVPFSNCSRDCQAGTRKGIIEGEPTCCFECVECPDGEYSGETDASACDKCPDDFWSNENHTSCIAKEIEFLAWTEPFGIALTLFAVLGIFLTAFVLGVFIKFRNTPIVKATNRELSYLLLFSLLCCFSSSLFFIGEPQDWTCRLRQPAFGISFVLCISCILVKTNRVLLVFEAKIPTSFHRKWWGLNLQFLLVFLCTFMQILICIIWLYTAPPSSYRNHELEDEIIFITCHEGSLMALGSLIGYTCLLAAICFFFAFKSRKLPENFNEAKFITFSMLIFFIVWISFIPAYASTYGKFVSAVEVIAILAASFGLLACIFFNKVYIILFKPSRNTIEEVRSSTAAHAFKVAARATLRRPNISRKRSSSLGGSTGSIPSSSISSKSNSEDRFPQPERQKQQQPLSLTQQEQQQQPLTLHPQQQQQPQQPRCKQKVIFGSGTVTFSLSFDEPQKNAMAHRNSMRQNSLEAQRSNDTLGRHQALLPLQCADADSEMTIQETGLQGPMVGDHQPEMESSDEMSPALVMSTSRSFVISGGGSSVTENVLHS
The test is described as follows: Antagonist activity at rat CaSR expressed in HEK293 cells assessed as inhibition of Ca2+-induced inositol monophosphate accumulation after 30 min by FRET assay.

Test [6] concerns the target T4, G-protein coupled receptor family C group 6 member A (Mus musculus) (UniProt Q8K4Z6).
T4 sequence (whole entry): T2 sequence (Q8K4Z6 whole entry)
In words: Relative antagonist potency at mouse GPRC6A receptor expressed in HEK293 cells assessed as L-ornithine-induced inositol monophosphate accumulation after 1 hr by FRET assay relative to 2-[methyl-(2-morpholino-2-oxo-ethyl)amino]-1-(2-phenyl-1H-indol-3-yl)ethanone.

Chain of Metabotropic glutamate receptor 5 (P31424 whole entry): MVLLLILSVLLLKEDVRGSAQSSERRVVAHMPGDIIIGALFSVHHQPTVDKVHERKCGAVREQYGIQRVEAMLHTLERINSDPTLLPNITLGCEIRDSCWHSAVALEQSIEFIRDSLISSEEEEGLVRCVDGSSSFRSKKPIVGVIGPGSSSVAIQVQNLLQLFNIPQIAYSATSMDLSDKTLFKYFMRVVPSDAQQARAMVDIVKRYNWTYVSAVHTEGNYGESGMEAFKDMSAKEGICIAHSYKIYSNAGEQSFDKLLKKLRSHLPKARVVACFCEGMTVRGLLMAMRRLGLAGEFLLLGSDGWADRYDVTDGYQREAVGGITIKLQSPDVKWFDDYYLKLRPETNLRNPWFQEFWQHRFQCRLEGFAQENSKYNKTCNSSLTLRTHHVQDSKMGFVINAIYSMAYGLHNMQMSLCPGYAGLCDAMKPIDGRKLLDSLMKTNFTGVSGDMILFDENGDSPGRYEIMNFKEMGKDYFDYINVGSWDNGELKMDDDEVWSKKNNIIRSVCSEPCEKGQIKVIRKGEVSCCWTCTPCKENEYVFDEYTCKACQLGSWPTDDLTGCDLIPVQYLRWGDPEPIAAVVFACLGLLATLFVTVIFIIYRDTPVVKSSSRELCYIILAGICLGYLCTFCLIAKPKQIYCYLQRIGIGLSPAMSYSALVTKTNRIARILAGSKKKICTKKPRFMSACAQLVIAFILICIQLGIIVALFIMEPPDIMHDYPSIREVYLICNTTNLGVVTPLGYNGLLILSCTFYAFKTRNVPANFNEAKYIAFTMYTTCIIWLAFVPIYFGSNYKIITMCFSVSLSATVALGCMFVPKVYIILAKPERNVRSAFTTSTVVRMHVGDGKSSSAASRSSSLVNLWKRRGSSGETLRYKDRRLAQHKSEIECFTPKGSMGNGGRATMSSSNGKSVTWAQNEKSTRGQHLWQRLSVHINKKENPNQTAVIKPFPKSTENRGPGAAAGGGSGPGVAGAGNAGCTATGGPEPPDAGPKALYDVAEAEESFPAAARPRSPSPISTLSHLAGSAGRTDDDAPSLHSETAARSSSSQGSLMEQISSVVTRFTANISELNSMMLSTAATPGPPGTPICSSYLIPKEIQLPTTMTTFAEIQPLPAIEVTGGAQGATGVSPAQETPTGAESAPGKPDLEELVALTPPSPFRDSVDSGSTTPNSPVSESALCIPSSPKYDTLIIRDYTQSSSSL
Chain of Muscarinic acetylcholine receptor M3 (P20309 whole entry): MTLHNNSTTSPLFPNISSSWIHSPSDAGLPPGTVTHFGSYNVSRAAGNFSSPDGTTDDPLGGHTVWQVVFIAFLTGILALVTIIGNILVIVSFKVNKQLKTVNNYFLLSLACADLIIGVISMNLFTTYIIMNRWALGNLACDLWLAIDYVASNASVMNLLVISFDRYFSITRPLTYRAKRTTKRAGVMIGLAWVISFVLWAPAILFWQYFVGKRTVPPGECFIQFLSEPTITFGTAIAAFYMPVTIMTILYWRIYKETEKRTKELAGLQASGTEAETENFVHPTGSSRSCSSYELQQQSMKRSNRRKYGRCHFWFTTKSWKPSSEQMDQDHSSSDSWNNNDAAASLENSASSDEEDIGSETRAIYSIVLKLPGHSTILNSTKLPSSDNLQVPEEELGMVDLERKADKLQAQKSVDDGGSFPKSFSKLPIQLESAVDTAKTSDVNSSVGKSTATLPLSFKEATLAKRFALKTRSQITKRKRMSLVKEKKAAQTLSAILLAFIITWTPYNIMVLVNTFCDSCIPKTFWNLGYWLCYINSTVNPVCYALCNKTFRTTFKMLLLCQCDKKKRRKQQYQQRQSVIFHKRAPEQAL

In the case of `COc1ccc(-c2[nH]c3ccccc3c2C(=O)CN(C)CC(=O)N2CCOCC2)cc1`, the concentration for half-maximal inhibition (IC50) (as a rule, the point on the concentration scale where inhibition reaches its midpoint) came to 51.3 µM in test [1]; 41.7 µM in test [2]; 9.33 µM in test [3]; 4.17 µM in test [4]; 56.2 µM in test [5].

In the case of `CN(CC(=O)c1c(-c2ccccc2)[nH]c2ccccc12)CC(=O)N1CCOCC1`, the 50% inhibitory concentration (IC50) in test [1] is 214 µM; in test [2] it was 224 µM; in test [3] it was 21.9 µM; in test [4], 27.5 µM; in test [5] it was 316 µM.

Regarding `CN(CC(=O)c1c(-c2ccc(F)cc2)[nH]c2ccccc12)CC(=O)N1CCOCC1`, the Relative potency in test [6] came out at 103. In addition, the IC50 in test [3] came out at 21.3 µM.

As to `CN(CC(=O)c1c(-c2ccco2)[nH]c2ccccc12)CC(=O)N1CCOCC1`, the Relative potency in test [6] amounted to 9. Moreover, the IC50 in test [3] came to 248 µM.

With `CN(CCc1c(-c2ccccc2)[nH]c2ccccc12)CC(=O)N1CCOCC1`, the Relative potency in test [6] amounted to 17. Further, the IC50 in test [3] came out at 132 µM.

Regarding `CN(CC(=O)c1c(-c2ccccc2)[nH]c2ccccc12)CC(=O)N1CCCC1`, the Relative potency in test [6] stood at 38. Besides, the IC50 in test [3] is 57.3 µM.

Consider `O=C(CN1CCCC(C(=O)N2CCOCC2)C1)c1c(-c2ccccc2)[nH]c2ccccc12` (centres undefined), for which the 50% inhibitory concentration (IC50) in test [1] is 209 µM; in test [2] it was 263 µM; in test [3] it was 5.5 µM; in test [4] it was 51.3 µM; in test [5] it was 240 µM.

Turning to `CN(CCN1CCOCC1)CC(=O)c1c(-c2ccccc2)[nH]c2ccccc12`, the concentration for half-maximal inhibition (IC50) turned out to be 269 µM in test [1]; 269 µM in test [2]; 6.17 µM in test [3]; 58 µM in test [4]; 347 µM in test [5].

On to `CN(CC(=O)c1c(-c2ccccc2)[nH]c2ccc(F)cc12)CC(=O)N1CCOCC1`, for which the Relative potency in test [6] is 55. Moreover, the IC50 in test [3] worked out at 39.8 µM.

Take `CN(CC(=O)c1c(-c2ccccc2)[nH]c2ccc(CC(=O)N(C)C)cc12)CC(=O)N1CCOCC1`: in test [6], the Relative potency is less than 6. Further, the half-inhibitory concentration (IC50) in test [3] was greater than 400 µM.

With `O=C(CNCC(=O)N1CCOCC1)c1c(-c2ccccc2)[nH]c2ccccc12`, in test [6], the Relative potency amounted to 9. Also, the half-inhibitory concentration (IC50) in test [3] came out at 256 µM.

With `CN(CC(=O)N1CCOCC1)CC(O)c1c(-c2ccccc2)[nH]c2ccccc12` (centres undefined), the Relative potency in test [6] is less than 6. In addition, in test [3], the IC50 was greater than 400 µM.

Regarding `CN(CC(=O)c1c(CO)[nH]c2ccccc12)CC(=O)N1CCOCC1`, the Relative potency in test [6] is less than 6. Also, the IC50 in test [3] is greater than 400 µM.

In the case of `CN(CC(=O)N1CCOCC1)C(=O)c1c(-c2ccccc2)[nH]c2ccccc12`, in test [6], the Relative potency was less than 6. The 50% inhibitory concentration (IC50) in test [3] is greater than 400 µM.

For `CN(CC(=O)c1c[nH]c2ccccc12)CC(=O)N1CCOCC1`, in test [6], the Relative potency was less than 6. For the same compound, the half-maximal inhibitory concentration (IC50) in test [3] was greater than 400 µM.

As to `COc1ccc2[nH]c(-c3ccccc3)c(C(=O)CN(C)CC(=O)N3CCOCC3)c2c1`, the Relative potency in test [6] came out at 33. The IC50 in test [3] came to 66.1 µM.
